According to paper PMC4474499 (Science Advances, 2015):

Assays:
Raw 264.7 cells = assay: Quantitative RT-PCR of mRNA levels in Raw 264.7 macrophage cells; assay type: cell-based, mouse
In short: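 RAW 264.7 cells, 1 × 10^6/well, grown 24 h, then given fresh RPMI 1640. Exposed to test compound, or 33 nM (50 ng/ml) Pam3CSK4, for 0, 2, 8 or 24 h. Cells washed in cold PBS and frozen. Total RNA extracted (RNeasy) for qRT-PCR. Fold change calculated by ΔΔCt versus DMSO-treated cells, means ± SD.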

NF-κB = assay: U937 NF-κB–GFP reporter assay; assay type: cell-based, human; conditions: U937 cells
HEK-Blue hTLR2 cells [1] = assay: QUANTI-Blue SEAP assay with anti-hTLR antibodies; assay type: cell-based, human; conditions: 60 nM, 24 hours
In short: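 HEK-Blue hTLR2 cells, 4 × 10^4/well, grown 24 h. Then 24 h in Opti-MEM/0.5% FBS containing 60 nM test compound, 0.66 nM Pam3CSK4 or 0.77 nM Pam2CSK4. Anti-hTLR1 IgG, anti-hTLR2 IgA or anti-hTLR6 IgA added at 0–10 μg/ml. Supernatant incubated with QUANTI-Blue 1 h at 37°C; A655 read.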

TNF-α = TNF-α ELISA in Raw 264.7 cells; assay type: cell-based; conditions: Mus musculus, RAW264.7, 24 h, read-out: EC50, TNF-α production
In short: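 RAW 264.7 cells, 1 × 10^6/well in six-well plates, grown 24 h. Medium refreshed (RPMI 1640). Treated 24 h with test compound; 66 nM Pam3CSK4 as positive control. Supernatants frozen at −80°C. TNF-α quantified by sandwich ELISA against recombinant cytokine standards, each sample in triplicate.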

TLR1 = target: T1, TLR1 (Homo sapiens, UniProt Q15399); assay: Microscale thermophoresis; assay type: binding
T1 sequence (Q15399 25-580 limits assumed): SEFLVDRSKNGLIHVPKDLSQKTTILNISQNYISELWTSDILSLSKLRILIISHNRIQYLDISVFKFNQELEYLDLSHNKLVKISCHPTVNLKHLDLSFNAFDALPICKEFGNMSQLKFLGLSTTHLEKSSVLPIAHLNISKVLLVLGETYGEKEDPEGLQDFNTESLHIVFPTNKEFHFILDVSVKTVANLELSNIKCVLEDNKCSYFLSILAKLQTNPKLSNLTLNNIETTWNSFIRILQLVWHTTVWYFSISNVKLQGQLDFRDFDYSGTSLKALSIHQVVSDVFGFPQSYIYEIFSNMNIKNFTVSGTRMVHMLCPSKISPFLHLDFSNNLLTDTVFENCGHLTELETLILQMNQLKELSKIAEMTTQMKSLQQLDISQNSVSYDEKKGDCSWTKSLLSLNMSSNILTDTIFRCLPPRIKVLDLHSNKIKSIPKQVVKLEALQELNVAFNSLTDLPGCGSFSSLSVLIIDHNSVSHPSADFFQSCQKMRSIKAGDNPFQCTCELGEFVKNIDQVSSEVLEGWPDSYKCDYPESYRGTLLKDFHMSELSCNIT
In short: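 Human TLR1 expressed in baculovirus-infected High Five insect cells and purified on protein A Sepharose. Labelled with NT-647 and held at 10 nM. Test compound varied 0.31 nM–10 μM. Buffer: 50 mM Tris-HCl pH 7.6, 150 mM NaCl, 10 mM MgCl2, 0.05% Tween 20, in glass capillaries. Apparent Kd fitted from thermophoresis.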

human TLR5 = human TLR5 (Homo sapiens, UniProt O60602); assay: SEAP reporter gene detection assay in HEK-Blue TLR5 cells; assay type: cell-based; conditions: 0 to 20 μM, 24 hours
In short: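 HEK 293 cells stably carrying the human TLR and a SEAP reporter, 4 × 10^4/well, grown 24 h. Then 24 h in Opti-MEM/0.5% FBS with test compound. Positive controls: poly(I:C) 0–10.9 μg/ml (TLR3), LPS 0–36.5 ng/ml (TLR4), FLA-BS 0–10 μg/ml (TLR5), R848 0–6 μg/ml (TLR7, TLR8). Supernatant heated 30 min at 65°C, then CSPD substrate added; luminescence read after 20 min.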

hTLR1 and hTLR2 = hTLR1 and hTLR2 (Homo sapiens, UniProt O60603+Q15399); assay: SEC-LS assay of TLR1/2 heterodimer formation; assay type: biochemical; conditions: CU-T12-9 0 to 40 μM or Pam3CSK4 260 nM (400 ng/ml)
In short: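 Human TLR2 in PBS pH 7.4 preincubated 2 h at RT with test compound or Pam3CSK4. Equimolar hTLR1 then added (final about 10 μM each) for 2 h at 37°C. Both proteins were baculovirus/insect-cell products. Samples filtered (0.1 μm) and run on size-exclusion column in PBS at 1 ml/min. Detection by in-line multi-angle light scattering, refractive index and UV.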

human TLR2 = human TLR2 (Homo sapiens, UniProt O60603+Q15399); assay: SEAP reporter gene detection assay in HEK-Blue hTLR2 cells; assay type: cell-based
In short: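 HEK-Blue hTLR2 cells (SEAP reporter), 4 × 10^4/well, grown 24 h. Then 24 h in Opti-MEM/0.5% FBS with compounds at 0–50 μM or 0–100 μM. Pam3CSK4 (0–66 nM) used as reference agonist. Supernatant heat-treated 30 min at 65°C, cooled, mixed with SEAP buffer and CSPD substrate; luminescence read after 20 min.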

HEK-Blue hTLR2 cells [2] = assay: MTT cell viability assay in HEK-Blue hTLR2 cells; assay type: cell-based, human; conditions: up to 100 μM, 24 h
In short: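 HEK-Blue hTLR2 cells, 40,000/well in DMEM/10% FBS, grown 24 h at 37°C, 5% CO2. Medium then replaced by Opti-MEM (0.5% FBS, non-essential amino acids) with compounds at 0–100 μM for 24 h. MTT added for 4 h; formazan dissolved in DMSO; A560 read. Cytotoxicity % = 1 − (sample − blank)/(control − blank), ×100.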

Sequence of human TLR2 (O60603 21-784): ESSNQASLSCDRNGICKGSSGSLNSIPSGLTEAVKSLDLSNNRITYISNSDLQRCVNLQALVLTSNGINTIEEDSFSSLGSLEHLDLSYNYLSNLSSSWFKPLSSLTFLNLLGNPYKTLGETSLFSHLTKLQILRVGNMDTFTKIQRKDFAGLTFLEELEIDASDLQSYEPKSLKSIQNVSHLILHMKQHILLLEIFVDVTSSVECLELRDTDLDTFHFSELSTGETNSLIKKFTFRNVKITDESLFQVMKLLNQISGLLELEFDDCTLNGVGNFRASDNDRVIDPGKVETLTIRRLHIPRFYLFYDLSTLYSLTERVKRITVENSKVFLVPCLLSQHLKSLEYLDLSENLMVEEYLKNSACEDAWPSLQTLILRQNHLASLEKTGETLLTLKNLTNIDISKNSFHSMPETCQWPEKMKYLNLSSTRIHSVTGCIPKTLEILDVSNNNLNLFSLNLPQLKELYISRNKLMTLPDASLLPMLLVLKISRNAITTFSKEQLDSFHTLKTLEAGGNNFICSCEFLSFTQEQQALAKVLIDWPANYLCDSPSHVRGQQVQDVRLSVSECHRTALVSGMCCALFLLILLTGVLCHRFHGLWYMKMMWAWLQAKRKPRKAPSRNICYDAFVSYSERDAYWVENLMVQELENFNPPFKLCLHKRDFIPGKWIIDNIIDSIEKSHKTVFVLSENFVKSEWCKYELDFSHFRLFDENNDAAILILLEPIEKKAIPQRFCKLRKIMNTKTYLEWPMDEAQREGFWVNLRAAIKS
Sequence of human TLR2 (Q15399 25-786): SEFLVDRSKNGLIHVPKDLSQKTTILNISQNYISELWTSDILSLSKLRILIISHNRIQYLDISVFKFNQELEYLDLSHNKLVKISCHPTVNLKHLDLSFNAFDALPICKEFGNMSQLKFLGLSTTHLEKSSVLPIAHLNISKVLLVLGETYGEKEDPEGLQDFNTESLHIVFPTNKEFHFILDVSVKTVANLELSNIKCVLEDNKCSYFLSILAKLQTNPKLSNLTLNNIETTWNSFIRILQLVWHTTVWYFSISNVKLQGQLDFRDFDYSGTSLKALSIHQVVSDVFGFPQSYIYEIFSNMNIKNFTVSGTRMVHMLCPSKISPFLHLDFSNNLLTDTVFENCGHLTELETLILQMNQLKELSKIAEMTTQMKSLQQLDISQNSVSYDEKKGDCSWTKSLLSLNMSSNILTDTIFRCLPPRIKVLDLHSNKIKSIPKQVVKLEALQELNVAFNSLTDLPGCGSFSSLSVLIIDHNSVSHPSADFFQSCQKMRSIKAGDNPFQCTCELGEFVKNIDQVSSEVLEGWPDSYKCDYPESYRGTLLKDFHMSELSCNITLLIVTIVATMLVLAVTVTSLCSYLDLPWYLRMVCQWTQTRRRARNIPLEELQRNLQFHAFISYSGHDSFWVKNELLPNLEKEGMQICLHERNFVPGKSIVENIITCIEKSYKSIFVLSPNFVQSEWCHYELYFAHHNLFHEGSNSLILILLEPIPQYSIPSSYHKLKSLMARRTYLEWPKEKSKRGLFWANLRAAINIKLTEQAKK
Sequence of human TLR5 (O60602 21-858): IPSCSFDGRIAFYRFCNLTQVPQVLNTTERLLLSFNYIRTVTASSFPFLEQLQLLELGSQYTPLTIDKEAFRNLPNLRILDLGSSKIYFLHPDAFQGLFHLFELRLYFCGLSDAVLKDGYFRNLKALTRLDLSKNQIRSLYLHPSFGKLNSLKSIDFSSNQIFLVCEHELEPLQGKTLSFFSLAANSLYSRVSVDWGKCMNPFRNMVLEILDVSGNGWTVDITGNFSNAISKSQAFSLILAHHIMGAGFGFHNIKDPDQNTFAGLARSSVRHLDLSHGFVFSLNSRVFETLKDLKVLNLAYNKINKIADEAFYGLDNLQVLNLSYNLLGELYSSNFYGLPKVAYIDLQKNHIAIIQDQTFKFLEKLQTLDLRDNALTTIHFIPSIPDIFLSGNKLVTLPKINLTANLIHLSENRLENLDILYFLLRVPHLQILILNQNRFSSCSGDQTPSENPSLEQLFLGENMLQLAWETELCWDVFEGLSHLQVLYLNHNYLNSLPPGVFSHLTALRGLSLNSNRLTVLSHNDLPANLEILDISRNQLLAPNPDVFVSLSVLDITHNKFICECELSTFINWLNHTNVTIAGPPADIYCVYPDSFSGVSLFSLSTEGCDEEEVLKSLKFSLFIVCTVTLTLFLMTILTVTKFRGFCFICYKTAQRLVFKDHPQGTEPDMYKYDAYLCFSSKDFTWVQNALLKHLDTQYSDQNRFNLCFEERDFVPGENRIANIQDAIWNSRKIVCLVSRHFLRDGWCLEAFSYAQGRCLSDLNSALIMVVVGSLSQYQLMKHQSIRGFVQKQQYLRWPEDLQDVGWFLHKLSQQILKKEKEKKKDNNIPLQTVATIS
Sequence of hTLR1 and hTLR2 (O60603 21-588 limits assumed, one chain of several): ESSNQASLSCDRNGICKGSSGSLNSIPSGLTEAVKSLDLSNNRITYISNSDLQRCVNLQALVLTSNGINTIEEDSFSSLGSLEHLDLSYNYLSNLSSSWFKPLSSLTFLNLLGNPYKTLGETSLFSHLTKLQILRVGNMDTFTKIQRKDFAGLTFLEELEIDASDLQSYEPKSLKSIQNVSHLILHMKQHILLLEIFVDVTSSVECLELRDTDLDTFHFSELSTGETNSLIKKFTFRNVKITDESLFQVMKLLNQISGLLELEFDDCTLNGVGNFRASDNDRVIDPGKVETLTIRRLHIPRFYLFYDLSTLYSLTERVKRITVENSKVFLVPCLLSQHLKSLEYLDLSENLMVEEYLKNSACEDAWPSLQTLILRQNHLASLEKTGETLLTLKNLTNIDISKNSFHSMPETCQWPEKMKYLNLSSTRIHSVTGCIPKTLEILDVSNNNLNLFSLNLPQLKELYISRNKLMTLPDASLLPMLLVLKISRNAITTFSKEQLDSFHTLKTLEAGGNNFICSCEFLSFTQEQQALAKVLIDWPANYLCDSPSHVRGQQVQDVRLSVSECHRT

CNc1ccc([N+](=O)[O-])cc1-n1cnc(-c2ccc(C(F)(F)F)cc2)c1 [CU-T12-9, N-methyl-4-nitro-2-(4-(4-(trifluoromethyl)phenyl)-1H-imidazol-1-yl)aniline]
TLR1 mRNA (Raw 264.7 cells; 1 μM CU-T12-9, 24 hours): potently increased | time of highest TLR2 mRNA expression (Raw 264.7 cells; 1 μM CU-T12-9 or 33 nM (50 ng/ml) Pam3CSK4, measured at 2, 8, 24 hours): 2 h | IL-10 mRNA (Raw 264.7 cells; 2 hours, decreased over time): up-regulated | TNF mRNA expression (Raw 264.7 cells; over time, maximal expression after 8 hours): increased | iNOS mRNA expression (Raw 264.7 cells; over time, peaked at 24 hours): increased | NF-κB activation (NF-κB; 5 μM, 24 hours): comparable activation to 66 nM (100 ng/ml) Pam3CSK4 | NF-κB activation (NF-κB; 20 μM (GA even up to 100 μM)): excellent NF-κB activation | activation of QUANTI-Blue SEAP signaling (HEK-Blue hTLR2 cells [1]): strongly activates | EC50 (TNF-α): 60.5 ± 17 nM | Kd (TLR1): 229 ± 66 nM | activation of SEAP signaling, TLR5 (human TLR5): not in other TLR-overexpressing cells | TLR1/2 heterodimer formation (hTLR1 and hTLR2): Heterodimer formation was detected | EC50 (human TLR2): 52.9 ± 6.2 nM | activation of SEAP signaling, hTLR2 (human TLR2; 0 to 20 μM, 24 hours): strongly activate | increase in potency relative to GA (factor) (human TLR2; replacement of –NO2 at R3): 50 | cytotoxicity (HEK-Blue hTLR2 cells [2]): negligible cytotoxicity
